In brackets after ≈: the same amount, converted by molar mass. Activity calls are given as the source filed them. The rule behind the calls is not given here.
Assays:
Candida albicans [1] = test: Fungicidal activity against fluconazole-sensitive Candida albicans SC5314 after 12 to 48 hrs; format: functional, organism-based
In short: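 Time-kill assay starting from 10^5 CFU/mL C. albicans SC5314. Test concentrations ranged from 2–32 μg/mL. Untreated and fluconazole 32 μg/mL controls were included. Viable counts (CFU/mL) were taken at 0, 12, 24 and 48 h of incubation.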

Candida albicans [2] = test: Antifungal activity against fluconazole-sensitive Candida albicans SC5314 assessed as change in ergosterol composition at 8 ug/ml after 24 hrs by GC-MS analysis (reference value: 90%); format: functional
In short: (§1)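 C. albicans SC5314 exposed to 8 μg/mL for 24 h, sterols analysed by GC-MS with cholesterol internal standard; each sterol expressed as % of total sterol fraction versus no-drug control; average of three independent experiments.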

CYP2C9 [3] = target: T1, CYP2C9 (Homo sapiens, UniProt P11712); test: Inhibition of CYP2C9 in human liver microsomes assessed as tolbutamide conversion to 4-hydroxy tolbutamide at 0.25 uM preincubated for 10 mins followed by NADPH addition measured after 15 mins by LC-MS/MS analysis relative to control; format: ADME; details: probe tolbutamide
T1 sequence (P11712 whole entry): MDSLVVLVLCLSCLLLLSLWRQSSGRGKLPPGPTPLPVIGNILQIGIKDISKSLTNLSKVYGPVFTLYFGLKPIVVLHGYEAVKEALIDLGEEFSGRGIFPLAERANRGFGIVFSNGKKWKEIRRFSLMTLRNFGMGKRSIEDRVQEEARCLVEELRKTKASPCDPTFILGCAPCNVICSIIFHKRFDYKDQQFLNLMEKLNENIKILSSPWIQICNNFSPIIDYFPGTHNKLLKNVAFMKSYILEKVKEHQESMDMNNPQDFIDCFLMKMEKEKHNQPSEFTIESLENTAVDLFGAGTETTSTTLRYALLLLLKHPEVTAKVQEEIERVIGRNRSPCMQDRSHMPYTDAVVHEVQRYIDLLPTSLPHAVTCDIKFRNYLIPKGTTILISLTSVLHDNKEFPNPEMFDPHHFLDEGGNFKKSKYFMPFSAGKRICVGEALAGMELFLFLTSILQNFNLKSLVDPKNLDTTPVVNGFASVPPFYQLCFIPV

Candida albicans [4] = test: Fungicidal activity against fluconazole-resistant Candida albicans 103 assessed as growth inhibition at 4 to 32 ug/ml after 12 to 48 hrs; format: functional, organism-based
In short: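 Time-kill: C. albicans (SC5314 or 103) inoculated at 10^5 CFU/mL, untreated or with drug (2–32 μg/mL; fluconazole 32 μg/mL reference); CFU/mL counted after 0, 12, 24 and 48 h.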

Candida parapsilosis = test: Antifungal activity against Candida parapsilosis ATCC 22019 after 24 hrs by serial dilution method; format: functional; details: Lodderomyces parapsilosis, ATCC 22019, 24 h
Candida albicans [5] = test: Antifungal activity against fluconazole-resistant Candida albicans 103 after 24 hrs by serial dilution method in presence of fluconazole; format: functional
In short: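 Tested in combination with fluconazole against each fluconazole-resistant C. albicans strain. Interaction was scored by fractional inhibitory concentration index (FICI): synergy at FICI ≤ 0.5, indifference at 0.5 < FICI ≤ 4, antagonism at FICI > 4.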

CYP2C9 [6] = target: T1, CYP2C9; test: Inhibition of CYP2C9 in human liver microsomes assessed as tolbutamide conversion to 4-hydroxy tolbutamide at 2.5 uM preincubated for 10 mins followed by NADPH addition measured after 15 mins by LC-MS/MS analysis relative to control; format: ADME; details: probe tolbutamide
Candida albicans [7] = test: Antifungal activity against fluconazole-sensitive Candida albicans SC5314 assessed as reduction in cytoplasmic density at 8 ug/ml after 8 hrs by TEM analysis; format: functional, organism-based
In short: (§2)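 Transmission electron microscopy of C. albicans SC5314 cells exposed to 8 μg/mL for 8 h. Untreated cells and cells given fluconazole 8 μg/mL for 8 h served as controls. Cell wall layers, cytoplasmic density and vacuole shape were compared by eye.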

Cryptococcus neoformans = test: Antifungal activity against Cryptococcus neoformans 32609 after 72 hrs by serial dilution method; format: functional; details: Cryptococcus neoformans, 32609, 72 h
WI-38 = test: Cytotoxicity against human WI38 cells by MTT assay; format: cell-based
Cytochrome P450 3A4 [8] = target: T2, Cytochrome P450 3A4 (Homo sapiens, UniProt P08684); test: Inhibition of CYP3A4 in human liver microsomes assessed as testosterone conversion to 6-hydroxy testosterone preincubated for 10 mins followed by NADPH addition measured after 15 mins by LC-MS/MS analysis; format: ADME
T2 sequence (P08684 whole entry): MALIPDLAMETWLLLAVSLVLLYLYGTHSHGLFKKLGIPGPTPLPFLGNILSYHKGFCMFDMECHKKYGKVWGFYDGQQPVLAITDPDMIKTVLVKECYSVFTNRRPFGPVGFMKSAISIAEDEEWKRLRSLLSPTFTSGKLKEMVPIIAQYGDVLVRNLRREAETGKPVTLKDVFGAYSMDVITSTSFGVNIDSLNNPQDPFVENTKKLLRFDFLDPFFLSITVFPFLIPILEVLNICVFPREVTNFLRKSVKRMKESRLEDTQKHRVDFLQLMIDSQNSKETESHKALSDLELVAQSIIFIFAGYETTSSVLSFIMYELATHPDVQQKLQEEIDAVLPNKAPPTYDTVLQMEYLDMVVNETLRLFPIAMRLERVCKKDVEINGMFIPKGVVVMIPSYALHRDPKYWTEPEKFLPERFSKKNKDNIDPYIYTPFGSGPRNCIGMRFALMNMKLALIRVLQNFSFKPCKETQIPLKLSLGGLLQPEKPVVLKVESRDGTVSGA

Candida albicans [9] = test: Inhibition of biofilm formation of fluconazole-sensitive Candida albicans SC5314 at 64 ug/ml after 48 hrs by XTT assay relative to control; format: functional; details: SC5314, 48 h
In short: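 Biofilm formation by C. albicans SC5314 or 103 in presence of 2–64 μg/mL drug (fluconazole 64 μg/mL reference); quantified by XTT reduction as % of blank control; mean ± standard deviation of three independent experiments, ANOVA and Student t test.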

Candida albicans [10] = test: Antifungal activity against fluconazole-sensitive Candida albicans SC5314 assessed as abnormal vacuole shape at 8 ug/ml after 8 hrs by TEM analysis; format: functional, organism-based; in short: as §2
Cytochrome P450 2C9 = Cytochrome P450 2C9 (Homo sapiens, UniProt P11712); test: Inhibition of CYP2C9 in human liver microsomes assessed as tolbutamide conversion to 4-hydroxy tolbutamide preincubated for 10 mins followed by NADPH addition measured after 15 mins by LC-MS/MS analysis; format: ADME
Sequence of Cytochrome P450 2C9 (P11712 whole entry): as the sequence (P11712 whole entry) above

Candida albicans [11] = test: Antifungal activity against fluconazole-sensitive Candida albicans SC5314 assessed as change in sterol composition at 8 ug/ml after 24 hrs by GC-MS analysis (reference value: 8.5%); format: functional; in short: as §1
CYP3A4 = CYP3A4 (Homo sapiens, UniProt P08684); test: Inhibition of CYP3A4 in human liver microsomes assessed as midazolam conversion to 1'-hydroxy midazolam at 2.5 uM preincubated for 10 mins followed by NADPH addition measured after 15 mins by LC-MS/MS analysis relative to control; format: ADME; details: probe midazolam
Sequence of CYP3A4 (P08684 whole entry): as the sequence (P08684 whole entry) above

Cytochrome P450 3A4 [12] = target: T2, Cytochrome P450 3A4; test: Inhibition of CYP3A4 in human liver microsomes assessed as midazolam conversion to 1'-hydroxy midazolam preincubated for 10 mins followed by NADPH addition measured after 15 mins by LC-MS/MS analysis; format: ADME
Candida albicans [13] = test: Antifungal activity against fluconazole-sensitive Candida albicans SC5314 assessed as cell membrane damage at 8 ug/ml after 8 hrs by TEM analysis; format: functional, organism-based
In short: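 Transmission electron microscopy of C. albicans SC5314 cells exposed to 8 μg/mL drug for 8 h; untreated cells as reference; cell wall, membrane, cytoplasm and vacuole morphology inspected.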

Candida albicans [14] = test: Inhibition of hyphal growth of fluconazole-sensitive Candida albicans SC5314 assessed as appearance of unicellular budding yeast form at 4 to 8 ug/ml after 16 hrs by light microscopic analysis; format: functional, organism-based
In short: (§3)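 C. albicans SC5314 was grown in RPMI 1640 at 37 °C for 16 h, without compound or with 2–8 μg/mL. A fluconazole 8 μg/mL control was included. Cell morphology (hyphae, pseudohyphae, budding yeast) was then scored by microscopy.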

Candida albicans [15] = test: Antifungal activity against fluconazole-sensitive Candida albicans SC5314 assessed as change in obtusifoliol composition at 8 ug/ml after 24 hrs by GC-MS analysis relative to control; format: functional; in short: as §1
Nannizzia gypsea = test: Antifungal activity against Microsporum gypseum Cmccfmza after 7 days by serial dilution method; format: functional; details: 168 h
CYP2C19 [16] = target: T3, CYP2C19 (Homo sapiens, UniProt P33261); test: Inhibition of CYP2C19 in human liver microsomes assessed as S-mephenytoin conversion to 4'-hydroxy mephenytoin at 0.25 uM preincubated for 10 mins followed by NADPH addition measured after 15 mins by LC-MS/MS analysis relative to control; format: ADME; details: probe S-mephenytoin
T3 sequence (P33261 whole entry): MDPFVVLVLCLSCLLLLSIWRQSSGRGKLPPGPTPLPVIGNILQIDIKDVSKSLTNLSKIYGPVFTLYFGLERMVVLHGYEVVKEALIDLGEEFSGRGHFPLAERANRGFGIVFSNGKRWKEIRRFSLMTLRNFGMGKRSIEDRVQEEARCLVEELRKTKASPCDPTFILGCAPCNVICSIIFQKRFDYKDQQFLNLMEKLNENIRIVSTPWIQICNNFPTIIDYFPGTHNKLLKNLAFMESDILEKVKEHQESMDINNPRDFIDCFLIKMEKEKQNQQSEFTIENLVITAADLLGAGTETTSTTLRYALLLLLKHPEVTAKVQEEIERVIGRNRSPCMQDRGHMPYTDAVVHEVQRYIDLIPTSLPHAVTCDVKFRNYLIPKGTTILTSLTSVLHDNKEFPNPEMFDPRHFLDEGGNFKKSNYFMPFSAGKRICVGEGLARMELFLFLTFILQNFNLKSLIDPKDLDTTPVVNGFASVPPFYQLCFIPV

Candida albicans [17] = test: Inhibition of hyphal growth of fluconazole-sensitive Candida albicans SC5314 assessed as appearance of pseudohyphal form at 2 ug/ml after 16 hrs by light microscopic analysis; format: functional, organism-based; in short: as §3
Candida albicans [18] = test: Antifungal activity against fluconazole-sensitive Candida albicans SC5314 after 24 hrs by serial dilution method; format: functional; details: SC5314, 24 h
Trichophyton rubrum = test: Antifungal activity against Trichophyton rubrum Cmccftla after 7 days by serial dilution method; format: functional; details: 168 h
CYP2C19 [19] = target: T3, CYP2C19; test: Inhibition of CYP2C19 in human liver microsomes assessed as S-mephenytoin conversion to 4'-hydroxy mephenytoin at 2.5 uM preincubated for 10 mins followed by NADPH addition measured after 15 mins by LC-MS/MS analysis relative to control; format: ADME; details: probe S-mephenytoin

Fc1ccc2c(c1)c1c(n2CCCOc2ccc(Cl)cc2)CCNC1
Activity (Candida albicans [1]): Dose-dependent effect | Activity (Candida albicans [2]): 40.2% | inhibition at 0.25 h, 0.25 µM (CYP2C9 [3]): -2% | growth inhibition (GI) (Candida albicans [4]): Active | MIC80 (Candida parapsilosis): 4 µg/mL (≈ 11.1 µM) | fractional inhibitory concentration index (FICI) (Candida albicans [5]): 0.252 | inhibition at 0.25 h, 2.5 µM (CYP2C9 [6]): 8% | Activity (Candida albicans [7]): Active | MIC80 (Cryptococcus neoformans): 1 µg/mL (≈ 2.79 µM) | IC50 (WI-38): > 40 µg/mL | IC50 (Cytochrome P450 3A4 [8]): 25 µM | inhibition at 64 µg/mL (Candida albicans [9]): > 80% | Activity (Candida albicans [10]): Active | IC50 (Cytochrome P450 2C9): > 25 µM | Activity (Candida albicans [11]): 31.5% | inhibition at 0.25 h, 2.5 µM (CYP3A4): -10% | IC50 (Cytochrome P450 3A4 [12]): 50 µM | Activity (Candida albicans [13]): inactive | growth inhibition (GI) (Candida albicans [14]): Active | Activity (Candida albicans [15]): 3.7% | MIC80 (Nannizzia gypsea): 1 µg/mL (≈ 2.79 µM) | inhibition at 0.25 h, 0.25 µM (CYP2C19 [16]): 4% | growth inhibition (GI) (Candida albicans [17]): Active | MIC80 (Candida albicans [18]): 2 µg/mL (≈ 5.57 µM) | MIC80 (Trichophyton rubrum): 2 µg/mL (≈ 5.57 µM) | inhibition at 0.25 h, 2.5 µM (CYP2C19 [19]): 5%
